According to the EternaBench riboswitch data:

Tested on: MS2 coat protein
Assay: apparent Kd, MS2 coat protein; higher = weaker binding; RNA-MaP array; theophylline 2 mM where present
Summary of the method: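 SNAP-549-labelled MS2 coat protein, doubled from 0.7 or 1.5 nM to 3 µM, was titrated over designs transcribed by stalled E. coli RNA polymerase on Illumina sequencing-chip clusters. Titrations were run without and then with constant ligand in 100 mM Tris-HCl pH 7.5, 80 mM KCl, 4 mM MgCl2, BSA, DTT, yeast tRNA and Tween-20. The apparent Kd is the median of filtered per-cluster fits to green signal normalised to red-channel RNA signal and control-cluster median Fmax.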

[1] = designed as: ON switch for theophylline, no ligand
[2] = ligand present: theophylline, designed as: ON switch for theophylline
[3] = designed as: OFF switch for theophylline, no ligand
[4] = ligand present: theophylline, designed as: OFF switch for theophylline

| Sequence | apparent Kd [1] | apparent Kd [2] | apparent Kd [3] | apparent Kd [4] |
| --- | --- | --- | --- | --- |
| GAUCCUCAUACGGAUACCAGCGAAUAACAUGAGGAUCACCCAUGUAAUAAAGAAAAUAAAUGCCCUUGGCAGCCGAAUAGAUAGU | 166 nM | 69.4 nM |  |  |
| CGUACAUGAGGAUCACCCAUGUAGAGUGAUACCAGUCUACCUAGUGACCCUUGGCAGCACAUCGAUGGCAUCGGUGAUGCCGUUU | 87.3 nM | 83.3 nM |  |  |
| CGGUUUGUGAUGGAUACCAGCAGAGAGAAUGUUUAUCCUGACAUGAGGAUCACCCAUGUGUGCCCUUGGCAGCUGUUGUGGGCUG |  |  | 60 nM | 69 nM |
| UCACGAGGCCUGGAUACCAGCGACAUGAGGAUCACCCAUGUAUGAGGAUCAGCCAUGUUAUGCCCUUGGCAGCCACGAAGGUCAU |  |  | 14.6 nM | 94.5 nM |
| ACAUGAGGAUCACCCAUGUUCCUCUUUGAUACCAGUGAGUUGUUUCGCCCUUGGCAGCGAGUGUUUGUUUUUUUGUUUUGUUUGG |  |  | 215 nM | 288 nM |
| ACAUGAACAUGAGGAUCACCCAUGUAUGAUACCAGAAAAGAAGAGUUCCCUUGGCAGCGUACAACACAUGAGGAUCACCCAUGUG | 24.1 nM | 24.3 nM |  |  |
| GUAUGGAAACAUACUAUGGUAUCGUGAGAUACCAGUACAGAAAUGUACCCUUGGCAGCUCGCGCAUACAUGAGGAUCACCCAUGU |  |  | 18.1 nM | 25.7 nM |
| AUGGUAGGACAGCACAUAUAAGCUUGUGAUACCAGCUAGAAAACUAGCCCUUGGCAGCACAUUACAUGAGGAUCACCCAUGUCCC |  |  | 51 nM | 75.7 nM |
| GGGCCUGUAAGCAGACCCACAGCGGGUGAUACCAGCAAUAAAACUUGCCCUUGGCAGCACACAGCUACAUGAGGAUCACCCAUGU | 43.2 nM | 83.2 nM |  |  |
| AUAAUGGGUAUCGGAUUAUCAUGAUAUGAUACCAGAUACUUAGAUAUCCCUUGGCAGCAUGAGGACAUGAGGAUCACCCAUGUAU |  |  | 35 nM | 61.8 nM |
| AGCGAUAUGCAUGAUACCAGCUACAUGAGGAUCACCCAUGUGCGUCAGUAAUGACUGUGUAGCCCUUGGCAGCAUAGAGCAUGUA |  |  | 37.6 nM | 70.4 nM |
| AAUAACAUGAGGAUCACCCAUGUAAAAGAUACCAGAGUGAUGAUCCUCCCUUGGCAGCUUAAAACGCUAUUGAUUACAAUAGCGA | 54.9 nM | 119 nM |  |  |
| UUUGAUAGAACAGAUACCAGCGUGUUAUAAAACAUGAGGAUCACCCAUGUAGUGAUCAAGCGCCCUUGGCAGCUGGUUUGUUAGG | 135 nM | 182 nM |  |  |
| AUUAAUAGUUGUGAUACCAGACGAACAUGAGGAUCACCCAUGUAACUUUUAGGUGUUGUAGUCCCUUGGCAGCACUAUUUAGUUA | 42.7 nM | 35.3 nM |  |  |
| AAUAUAAGUGUAAUUAUAUUUAUAUCUGAUACCAGACUCUCAUGUGUCCCUUGGCAGCAGUUACAUGAGGAUCACCCAUGUAUUA | 76 nM | 21.6 nM |  |  |
| CUCUGAGUGAGCAAUCACUCAGAGGCGGAUACCAGCGAGGUCCAUCGCCCUUGGCAGCCGAACAUGAGGAUCACCCAUGUCGGUA | 10.1 nM | 16.6 nM |  |  |
| GAGGGUGGGUCUCUAAUCCGUUUGACGGAUACCAGCGAGAGAUAUCGCCCUUGGCAGCCGACGACAUGAGGAUCACCCAUGUAAA |  |  | 15.6 nM | 101 nM |
| AGACAUGAGGAUCACCCAUGUAGUACGGAUACCAGAUCCAGAUGCGUCCCUUGGCAGCUGUAGUACAGCGUUACAUCGCUCAUAG |  |  | 37.9 nM | 70.7 nM |
| GAUGAACUAUUUGAUACCAGACUACAUGAGGAUCACCCAUGUGUGUUUAUACUUCAGUCAGUCCCUUGGCAGCAAAUAGUUUAUC |  |  | 147 nM | 306 nM |
| UACAUGAGGAUCACCCAUGUAUAGAGGGAUACCAGUGUCAGUGAGCACCCUUGGCAGCCCGCGAACAAUGGGUGCGCUAAAUAGU |  |  | 30.4 nM | 56.9 nM |
| AUAACAUGAGGAUCACCCAUGUAAGCAGAUACCAGCUAGGAAACUAGCCCUUGGCAGCUGCAUAGUGAUCCAUAUAUCUGCUAAU |  |  | 53.6 nM | 42.8 nM |
| UUUUUUAUCAUGGCGUAUCGGAAAACCGAUACCAGUACAGAAAUGUACCCUUGGCAGCGGCGUUUUACAUGAGGAUCACCCAUGU |  |  | 14.5 nM | 69.2 nM |
| AACAGGGCUCGCACGAAGCCCUAAGGUGAUACCAGCACAUGUAAGUGCCCUUGGCAGCACGGUACAUGAGGAUCACCCAUGUAGA | 64.3 nM | 255 nM |  |  |
